# Measured values reported in PMC8764296 (International Journal of Nanomedicine, 2022).
# Assay: Liver microsomal stability
# Format: in vitro ADME
# Conditions: mouse liver microsomes 0.5 mg/mL, 50 μM, 37 °C, 4 hours incubation
# Method in brief: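 Compound at 50 μM (in vehicle or micelles), with coumarin as control, was preincubated 5 min at 37 °C with mouse liver microsomes (0.5 mg/mL) in PBS pH 7.4. Reactions were started with an NADPH-generating system (3 mM NADPH, 7.2 mM MgCl2, 6 mM G6P, 3 unit G6PDH) and sampled at 0, 5, 30 min and 1, 2, 4 h. Samples were DMSO-extracted for HPLC. ke from lnC versus t gave t1/2 and CL. Triplicate, mean and SD.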
structure (smiles),measurement,value
O=c1ccc2ccccc2o1 [Coumarin],level remaining in liver microsome,10.7 ± 2.2%
